# Compounds with a hit are over-represented: about 4.9% of the library has one in this group of screens.
# STAT1 act – activators of IFN-gamma induced STAT1 signaling | AID 932 | 200,000 tested, 2.6% active | NIH 3T3 STAT1-luciferase reporter, luminescence; 100% = IFN-gamma alone, no compound | activation (% of control), % at 5.5 µM;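 active = activation above the screen-wide mean activation plus 3 SD, cut at about 130% in these data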;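 also: raw ratio to IFN-gamma control signal so 100% means no change and 0% no light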
# NF-kB neuron act – raises NF-kB expression in human neuronal cells. NF-kB reporter expression; active compounds read high. fold change at 12.5 µM. 190,000 tested, 1.6% active; in the data active = fold change above about 3.3
# STAT1 inh-1 – inhibitors of IFN-gamma induced STAT1 signaling | NIH 3T3 STAT1-luciferase reporter, luminescence | inhibition, % at 5.5 µM | 200,000 tested, 0.35% active;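 active = inhibition above a set limit, the mean inhibition across all tested compounds plus 3 SD, cut at about 34% in these data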;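 also: 0% = IFN-gamma with DMSO and 100% = IFN-gamma with 300 µM nifuroxazide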
# STAT3 act – STAT3 signaling activation | U3A cells, IL-6 STAT3-luciferase reporter, luminescence; 100% = signal with IL-6 EC80 alone | 190,000 tested, 0.91% active | activation (% of control), % at 5.6 µM | AID 871;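 active = activation above the screen-wide mean of compound activation plus 3 SD, cut at about 130% in these data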;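 also: 0% = background luminescence of wells with medium and substrate only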
#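 Test system: human U3A cells carrying STAT3-luciferase construct; control set: IL-6-only wells as 100% reference; timing: compound pre-incubation 1 h before IL-6, then 6 h stimulation at 37 °C; also added: IL-6 stimulus at 33 ng/mL final; evaluation: % activation versus median of IL-6-stimulated wells; detection: reporter luminescence signal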
# STAT3 inh – reduces IL-6 driven STAT3 reporter signal. U3A cells, IL-6 STAT3-luciferase reporter, luminescence; host cell line lacks STAT1. inhibition, % at 5.5 µM. 190,000 tested, 0.89% active. AID 862;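 active = inhibition above the mean inhibition across all screened compounds plus 3 SD, cut at about 44% in these data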;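 also: 0% = DMSO only wells and 100% = 100 µM nifuroxazide control wells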
# APP 5'UTR act – activates APP 5'UTR luciferase reporter; SH-SY5Y APP 5'UTR luciferase reporter, luminescence; zero percent = DMSO vehicle wells; 190,000 tested, 1% active; AID 1276; activation, % at 2 µM;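 active = activation above a set limit, based on mean plus 3 SD of controls, cut at about 140% in these data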
# STAT1 inh-2 – STAT1 inhibition, confirmation assay; AID 1263; inhibition, % at 5.5 µM; NIH 3T3 STAT1-luciferase reporter, IFN-gamma, luminescence; shares compounds with STAT1 inh-1; 200 tested, 55% active;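 active = triplicate mean inhibition exceeding the hit cutoff computed for the primary STAT1 screen, cut at about 35% in these data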;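 also: 0% = DMSO with IFN-gamma and 100% = 300 µM nifuroxazide with IFN-gamma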
# NFkB inh – counter-screen for STAT1 inhibitors: NF-kappaB inhibition | shares compounds with STAT1 inh-1 | HEK293T NF-kB luciferase reporter, TNF-alpha induced, luminescence | inhibition, % at 5.7 µM | 200 tested, 30% active;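 active = inhibition above the mean of solvent-only control wells plus 3 SD of those wells, cut at about 15% in these data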;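 also: 0% = DMSO with TNF-alpha and 100% = MG-132 control with TNF-alpha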
# STAT3 inh STAT1c – counter-screen for STAT1 inhibitors: STAT3 inhibition | U3A cells, IL-6 STAT3 luciferase reporter, luminescence; cells lacking STAT1 | inhibition, % at 5.7 µM | 200 tested, 20% active | shares compounds with STAT1 inh-1;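 active = inhibition above the mean of solvent-only control wells plus 3 SD, set per campaign, cut at about 25% in these data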;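 also: 0% = IL-6 plus DMSO and 100% = IL-6 plus nifuroxazide control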
# STAT1 act conf – confirmation of STAT1 signaling activators; 1,200 tested, 97% active; AID 1262; shares compounds with STAT1 act; NIH 3T3 STAT1-luciferase reporter, IFN-gamma potentiation, luminescence; 100% = IFN-gamma EC80 alone, no compound; activation (% of control), % at 5.7 µM;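 active = activation above a set limit carried over from the earlier primary STAT1 screen, cut at about 140% in these data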;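 also: simple ratio to median IFN-gamma plus DMSO wells so 0% means no light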
# NFkB act – NF-kappaB activation in STAT1 activator counter-screen; activation (% of control), % at 5.7 µM; HEK293T NF-kB luciferase reporter, TNF-alpha stimulated, luminescence; 100% = TNF-alpha with vehicle only; shares compounds with STAT1 act; 1,200 tested, 43% active;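 active = activation above the mean of solvent-only control wells plus 3 SD, set per campaign, cut at about 130% in these data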;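 also: TNF-alpha given at a submaximal dose yielding about 80% of full reporter signal; values are well signal over median control so 100% means no change and 0% no light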
# STAT3 act STAT1c – counter-screen for STAT1 activators: human STAT3 activation; shares compounds with STAT1 act; U3A cells STAT3-luciferase reporter, IL-6, luminescence; cells lack STAT1; 100 = IL-6 alone, no compound effect; activation (% of control), % at 5.7 µM; 1,200 tested, 46% active; AID 1316;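 active = activation above the solvent-only control well mean plus 3 SD, set per plate batch, cut at about 110% in these data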;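 also: 0% = no luminescence and 100% = median IL-6 plus DMSO wells; higher means more STAT3 reporter activation so hits are non-selective activators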
# An asterisk follows results filed as active; · = no result given.
SMILES,STAT1 act,NF-kB neuron act,STAT1 inh-1,STAT3 act,STAT3 inh,APP 5'UTR act,STAT1 act conf,NFkB act,STAT3 act STAT1c,others
CN1C(=O)/C(=C/c2ccc(N3CCCCCC3)o2)C(=O)NC1=S,166*,2.4,-74,122,-24,28,213*,148*,126*,
Cc1cc(C)cc(N2C(=O)NC(=O)/C(=C\c3cc(C)n(C)c3C)C2=O)c1,100,1.4,-1,75,35,4,·,·,·,
O=c1c2ccccc2nc(Cc2ccccc2)n1-c1ccc(O)cc1,96,1,3,93,11,10,·,·,·,
CC1(C)CC(=O)C(C=NCCN2CCN(C(=O)Cc3ccc(F)cc3)CC2)=C(O)C1,67,1.1,34*,104,0,-15,·,·,·,STAT1 inh-2=0;NFkB inh=-4;STAT3 inh STAT1c=-7
Cc1ccc2c(c1)c(=O)c1c3n2CCN(CC2CO2)C3CC1 (centres undefined),97,1,1,99,6,10,·,·,·,
O=C(Nc1ccc(OC(=O)N2CCCCC2)cc1)N1CCOCC1,66,0.64,36*,84,22,-52,·,·,·,STAT1 inh-2=14;NFkB inh=5;STAT3 inh STAT1c=12
CC(=O)Nc1ccccc1C(=O)OCc1cccc(F)c1,184*,1,-93,107,0,3,182*,124,108,
FC(F)(F)c1ccc2c(c1)NP(=S)(N1CCOCC1)c1nccn1-2 (centres undefined),102,1.2,-3,102,4,-1,·,·,·,
COc1cccc(C2(O)CCSCC2CN(C)C)c1 (centres undefined),87,1.6,15,96,6,-14,·,·,·,
CCc1ccc(-c2nn(Cc3ccccc3)cc2C=O)cc1,170*,4.1*,-75,122,-19,133,158*,128,121*,
